What was measured:
Rattus norvegicus [1] = assay: The dose required to increase diastolic blood pressure by 50 mmHg in pithed rats after intravenous administration; assay type: functional; details: Artery
Procedure, shortened: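 Pithed rat preparation with the right femoral vein cannulated for iv dosing (1 mL/kg). At least 30 min equilibration preceded drugs. Pressor effect was read as the increase in diastolic blood pressure (mmHg), and heart rate was recorded by a pulse-triggered cardiotachometer. Values are mean ± SEM.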

[2] = tested on: Adrenergic receptor alpha (Rattus norvegicus); assay: The selectivity was evaluated against alpha 1 and alpha 2 adrenoceptors
Rattus norvegicus [3] = assay: Tested for alpha1 adrenoceptor-Mediated Pressor Response in Pithed Rats; Dose ratio subsequent administration of antagonist (Prazosin) intravenously at a dose of 0.1 mg/kg; assay type: functional; details: route intravenous
Procedure, shortened: (§1)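 Pithed rats; drugs given iv through the cannulated right femoral vein at 1 mL/kg after at least 30 min equilibration. Pressor responses to the agonist were recorded as rises in diastolic blood pressure (mmHg), with and without pretreatment with prazosin (0.1 mg/kg, iv; α1-selective) or yohimbine (1 mg/kg, iv; α2-selective). Shift of the agonist dose-response was expressed as a dose ratio (mean ± SEM).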

Rattus norvegicus [4] = assay: Tested for alpha-2 adrenoceptor-Mediated Pressor Response in Pithed Rats; Dose ratio by subsequent administration of antagonist (yohimbine) intravenously at a dose of 1 mg/kg; assay type: functional; details: route intravenous; procedure, shortened: as §1
Rattus norvegicus [5] = assay: Tested for alpha-1 adrenoceptor-Mediated Pressor response in Pithed Rats; Dose ratio subsequent administration of antagonist (Prazosin) intravenously at a dose of 0.1 mg/kg; assay type: functional; details: route intravenous
Procedure, shortened: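 Pithed rats; drugs given iv via the right femoral vein at 1 mL/kg after at least 30 min equilibration. The pressor response is the rise in diastolic blood pressure (mmHg). Agonist pressor responses were measured after α1-selective blockade with prazosin (0.1 mg/kg, iv), and the dose ratio for the pressor response was derived. Values are mean ± SEM.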

Row | Compound | ED50 (Rattus norvegicus [1]) | Selectivity [2] | Dose ratio (Rattus norvegicus [3]) | Dose ratio (Rattus norvegicus [4]) | Dose ratio (Rattus norvegicus [5])
1 | c1ccc(C2CC2)c(OCC2=NCCN2)c1 [CIRAZOLINE] | 0.0006 mg/kg |  |  |  | 
2 | Cl.Cl.NCCNCc1ccc(O)c(O)c1 | 0.305 mg/kg | 1.3 | 5.5 | 4.4 | 
3 | Cl.Oc1ccc(CN2C=NCC2)cc1O | 0.035 mg/kg | 2.2 | 5.3 | 2.4 | 
4 | Cl.Oc1ccc(CCN2C=NCC2)cc1O | 0.024 mg/kg | 0.7 | 1.3 | 2.1 | 
5 | Cl.Cl.NCCNCCc1ccc(O)c(O)c1 | 0.028 mg/kg | 0.3 | 1.7 | 5.7 | 
6 | Oc1ccc(CC2=NCCN2)cc1O | 0.00035 mg/kg | 2 |  | 0.4 | 0.8
7 | Br.Br.CCN1CCc2nc(N)oc2CC1 | 0.026 mg/kg |  |  |  | 
